SR-BI HDL uptake: blocks mouse SR-BI lipid uptake from DiI-HDL. ldlA[mSR-BI] CHO cells, DiI-HDL uptake fluorescence, 3 h. AID 488896. inhibition, % at 12.5 µM. Q61009. 0.96% of 320,000 active;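 active = mean replicate inhibition of at least 70% and a set share of replicates each scoring 70 or more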;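 note: 0% = median of neutral control wells and 100% = median of positive control wells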
S100A4 inh HTS: S100A4-myosin IIA interaction inhibition; S100A4/TAMRA-MyoIIA peptide fluorescence polarization; 0.14% of 360,000 active; inhibition, % at 10.7 µM; P26447;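 active = mean inhibition of at least 70% across replicates, with every replicate also reaching that level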
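Material: human S100A4 monomer with TAMRA-labelled myosin IIA peptide; buffer or medium: HEPES pH 7.2 with CaCl2, KCl, NaCl, DTT, Triton; compound dosing: one concentration per compound; schedule: 5 min incubation before reading; benchmarks: neutral control DMSO, positive control TFP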
RAD54 branch: inhibitors of human RAD54 branch migration; Q92698; RAD54 Holliday junction branch migration, FAM/BHQ fluorescence; inhibition, % at 10.4 µM; 0.14% of 360,000 active;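 active = mean normalized replicate activity at least 40 and at least half of replicates scoring 40 or more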;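 note: 0% = median of neutral control wells and 100% = median of positive control wells; inhibitors cause a drop in the FAM fluorescence signal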
Target sequence (Q92698 whole entry, looked up): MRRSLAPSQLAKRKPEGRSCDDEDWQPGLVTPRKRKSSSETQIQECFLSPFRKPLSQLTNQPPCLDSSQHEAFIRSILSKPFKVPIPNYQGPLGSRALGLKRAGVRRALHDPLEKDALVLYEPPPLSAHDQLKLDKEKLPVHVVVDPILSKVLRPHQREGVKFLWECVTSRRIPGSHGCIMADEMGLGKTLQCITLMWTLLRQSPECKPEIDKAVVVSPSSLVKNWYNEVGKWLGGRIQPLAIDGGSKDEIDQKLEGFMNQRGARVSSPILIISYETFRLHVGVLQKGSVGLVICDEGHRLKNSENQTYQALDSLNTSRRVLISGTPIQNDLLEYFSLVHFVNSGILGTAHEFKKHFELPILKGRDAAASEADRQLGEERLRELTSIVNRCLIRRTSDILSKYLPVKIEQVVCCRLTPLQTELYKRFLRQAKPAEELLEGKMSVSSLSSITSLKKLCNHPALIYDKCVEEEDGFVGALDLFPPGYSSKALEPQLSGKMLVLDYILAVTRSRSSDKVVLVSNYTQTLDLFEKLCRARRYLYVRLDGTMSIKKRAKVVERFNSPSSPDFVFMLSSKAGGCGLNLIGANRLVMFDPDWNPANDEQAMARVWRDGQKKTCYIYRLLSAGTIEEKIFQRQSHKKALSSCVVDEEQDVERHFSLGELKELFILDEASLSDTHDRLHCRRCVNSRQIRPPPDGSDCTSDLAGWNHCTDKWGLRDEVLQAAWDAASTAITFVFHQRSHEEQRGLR
PvdQ acylase: blocks Pseudomonas aeruginosa PvdQ acylase activity; purified PvdQ acylase, fluorescence plate reader; inhibition, % at 10 µM; 0.063% of 340,000 active; in the data active = inhibition above about 30%, passing the limit was not always enough;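 note: 0% = vehicle neutral wells and 100% = reference inhibitor wells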
SR-BI DiI-HDL act: SR-BI HDL lipid transfer activation. CHO ldlA[mSR-BI] cells, DiI-HDL uptake fluorescence, 3 h; 100 = double the neutral-control signal. activation, % at 12.5 µM. 0.096% of 320,000 active. AID 504775;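 active = mean replicate activation of at least 60% and every replicate at or above 60%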;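 note: 0% = median plate neutral-control signal and 100% = twice that signal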
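Test system: SR-BI-overexpressing, LDLR-lacking CHO cells; Also added: labelled HDL, 10 µg/mL; Measured by: bottom-read cell fluorescence after medium removal, ex 550/em 595 nm; Timing: 3 h uptake period with compound, 37 °C; Buffer or medium: F12, 0.5% BSA, 25 mM HEPES; Doses: single compound concentration, delivered by pin transfer.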
dFosB activator: activators of mouse delta FosB homodimer. activation, % at 25 µM. P13346. AID 493131. 0.99% of 340,000 active. purified delta FosB, TAMRA-CDK5 oligo fluorescence polarization; percent of positive-control signal above neutral wells;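 active = mean activation above about 17%, with every replicate also reaching it, limit read from the data, passing the limit was not always enough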
Numbers without * were called inactive; x = no result given. Rows were chosen to be rich in hits. Some 1.6% of all compounds tested hit in one or more screens of this group.

SMILES	SR-BI HDL uptake	S100A4 inh HTS	RAD54 branch	PvdQ acylase	SR-BI DiI-HDL act	dFosB activator
Cc1noc(C)c1NC(=O)Nc1ccc2c(c1)CC(=O)N([C@@H](C)CO)C[C@H](C)[C@H](CN(C)Cc1ccc(-c3ccccc3)cc1)O2	x	-6	x	x	x	x
COc1ccc(C(=O)n2nc(C)cc2Nc2ccccc2)cc1	77*	x	-4	-10	-77	-7
CNC[C@@H]1Oc2cc(C#CCN(C)C)ccc2S(=O)(=O)N([C@H](C)CO)C[C@H]1C	x	5	-8	x	x	x
COCCn1c(=NC(=O)c2ccc(S(=O)(=O)N3CCc4ccccc4C3)cc2)sc2cc(OC)ccc21	72*	x	-2	-1	-72	3
CC(=O)N1CC(=O)N2[C@H](CO)[C@@H](c3ccc(-c4ccc(C#N)cc4)cc3)[C@H]2C1	x	129*	x	x	x	x
O=C(NCC[C@H]1CC[C@@H](NS(=O)(=O)c2ccccc2F)[C@H](CO)O1)c1ccc(F)cc1	x	126*	-3	x	x	x
Fc1ccc(-c2nc(-c3cccs3)[nH]c2-c2ccc(F)cc2)cc1	59	-1	-1	-13	-59	-4
COc1ccc(C2=C(C=O)Cc3ccccc3O2)cc1	36	-2	x	110*	-36	-13
CSCc1cc(C(=O)NC2CC2)c(N)s1	x	74*	x	x	x	x
COc1cc2ccccc2cc1C(=O)OCC(=O)N(CC(C)C)c1c(N)n(Cc2ccccc2)c(=O)[nH]c1=O	80*	3	-1	1	-80	6
CC(C)c1nc2oc3c(NCCO)ncnc3c2c2c1COC(C)(C)C2	-239	-1	-5	-17	239*	-19
C[C@@H]1CCCCO[C@H](CN(C)S(=O)(=O)c2ccc(F)cc2)[C@@H](C)CN([C@@H](C)CO)C(=O)c2cc(NC(=O)c3ccccc3)ccc2O1	x	-9	-9	x	x	x
C[C@@H]1CCCCO[C@@H](CN(C)C(=O)c2ccccc2)[C@H](C)CN([C@@H](C)CO)C(=O)c2cc(NC(=O)Nc3ccccc3)ccc2O1	x	-8	-15	x	x	x
Cc1cccc(C)c1NC(=O)Cn1nc(C)n2cccc2c1=O	-31	3	5	-7	x	-7
O=C(NN=Cc1ccc(OC(F)F)cc1)c1ccc(NS(=O)(=O)c2cccs2)cc1	64	-7	1	-6	-64	-17
CC(=O)Oc1ccc(C(=O)Nc2cccc(C(=O)c3ccc(C)c(C)c3)c2)cc1	84*	-1	-5	6	-84	-13
CCOC(=O)N/N=C/c1ccc(OCCSc2ccc(Cl)cc2)c(OCC)c1	74*	x	18	-12	-74	-7
CC(C)CNC(=O)c1cccc(NC(=O)c2ccc3c(c2)C(=O)N(C)C3=O)c1	81*	-6	14	-15	-81	-6
COc1ccc2nc(C)cc(Nc3ccccc3OC)c2c1	x	-3	4	x	x	x
COc1cc(C(=O)OCCCN2CCCN(CCCOC(=O)c3cc(OC)c(OC)c(OC)c3)CC2)cc(OC)c1OC	81*	-1	7	-11	-81	-14
CN(C)CCCNC(=O)C[C@@H]1CC[C@H]2[C@H](COc3ccc(NC(=O)NC4CCCC4)cc3C(=O)N2C)O1	x	9	9	x	x	x
NC(=S)n1[nH]c(-c2ccc([N+](=O)[O-])cc2)c(N=Nc2ccc(Cl)cc2)c1=O	104*	x	x	-14	-104	-18
COc1cc(/C=N/NC(=O)C(=O)NCC2CCCO2)ccc1OCC(=O)N1CCOCC1 (centres undefined)	-25	-5	x	-11	25	1
COc1ccc2c3c(n(C)c2c1)[C@H](CO)N(S(=O)(=O)c1cn(C)cn1)CC31CCN(C)CC1	x	-7	x	x	x	x
Cc1ccc(/C=C/C(=O)NC(=S)Nc2ccccc2C(=O)NC2CCCCC2)cc1	21	x	12	-5	-21	-10
SMILES	SR-BI HDL uptake	S100A4 inh HTS	RAD54 branch	PvdQ acylase	SR-BI DiI-HDL act	dFosB activator
CC(=O)Nc1cccc(NC(=S)Nc2cccc(Cl)c2C)c1	10	1	-9	0	-10	-4
N#Cc1ccc(-c2csc(NC3=NCCCCC3)n2)cc1	75*	7	x	12	-75	-6
Cc1ccc(NC2CC(=O)N(c3cccc([N+](=O)[O-])c3)C2=O)cc1 (centres undefined)	83*	2	x	-14	-83	-5
COc1ccccc1NC(=O)c1ccc(NC(=O)COC(=O)C(C)C)cc1	-4	x	x	-7	4	-7
Nc1ccc(C(=O)Nc2nc3ccccc3s2)cc1	15	9	5	-2	-15	2
CS(=O)(=O)N1[C@@H](C#N)[C@H](c2ccc(-c3ccccc3F)cc2)[C@@H]1CO	x	-1	2	x	x	x
CCOc1ccc(OCC)c(NS(=O)(=O)c2cccc3nsnc23)c1	-410	x	16	-13	410*	-4
CCCC[n+]1ccn(-c2nc3ccccc3nc2[N-]S(=O)(=O)c2cccs2)c1	-6	-24	94*	-21	6	-3
O=C(Nc1nccs1)[C@H]1[C@H](CO)[C@H]2Cn3c(cccc3=O)[C@H]2N1C(=O)C1CCCC1	x	-22	x	x	x	x
O=C(C[C@@H]1C=C[C@@H](NC(=O)c2ccncc2)[C@@H](CO)O1)NCCc1ccncc1	x	-7	-4	x	x	x
C#CCOCCOCCOCCNc1nc(N2CCN(C(=O)CCCCCCCCCCNC(=O)[C@H](CCCCN)n3cc(CCCC(=O)O)nn3)CC2)nc(N2CCN(C(=O)CCCCCCCCCCNC(=O)[C@H](CCCCN)n3cc(CCCC(=O)O)nn3)CC2)n1	-12	x	-37	28	12	2
Cc1ccc(F)cc1-c1cc2nc(NCCCN(C)C)n(C)c(=O)c2s1	x	8	33	x	x	x
O=C(Nc1ccc2ncccc2c1)c1ccccc1Br	-214	x	-26	-13	214*	-26
C[C@@H]1CN([C@@H](C)CO)C(=O)c2cc(NC(=O)NC3CCCCC3)ccc2O[C@@H](C)CCCCO[C@@H]1CN(C)S(=O)(=O)c1cn(C)cn1	x	136*	0	x	x	x
CCCNc1c(NS(=O)(=O)c2ccc(Br)cc2)c(=O)oc2ccccc12	-21	6	-2	-5	21	46*
COC(=O)C[C@H]1CC[C@H]2[C@@H](COc3ccc(NS(C)(=O)=O)cc3C(=O)N2C)O1	x	4	x	x	x	x
C[C@H](O)C#Cc1cnc2c(c1)C(=O)N([C@@H](C)CO)C[C@@H](C)[C@@H](CN(C)C(=O)Nc1ccc(F)cc1)O2	x	2	-4	x	x	x
Cn1nc(C(F)(F)F)c2cc(C(=O)Nc3ccc(F)cc3F)sc21	56	x	x	-12	-56	-5
O=C(NC1CCC1)[C@H]1[C@H](CO)[C@H]2Cn3c(ccc(C4=CCCC4)c3=O)[C@@H]1N2CC1CC1	x	-1	-3	x	x	x
O=C(CNc1ccccc1)N/N=C/c1cc([N+](=O)[O-])ccc1N1CCCC1	73*	x	4	4	-73	-1
N#Cc1ccccc1Cn1cc(/C=N/Nc2ccc([N+](=O)[O-])cn2)c2ccccc21	96*	5	1	1	-96	-3
CSc1ncccc1C(=O)Nc1ncc(C)s1	11	-8	-10	-14	-11	-4

Assay outcomes as filed in PubChem BioAssay.
